Columns and labels:
Type in all cases: functional
[1] = system: BT-549; assay: Antiproliferative activity against human BT549 cells assessed as cell growth at 10 uM; settings: read-out: Activity
Procedure, shortened: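 NCI 60 cell line panel, single-dose screen (10^-5 M) run by the developmental therapeutics program protocol. Results are given as growth percent of treated cells relative to untreated control cells for each line.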

[2] = system: A549; assay: Growth inhibition of human A549 cells
Procedure, shortened: (§1)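 NCI 60 cancer cell line screen run per the Developmental Therapeutics Program protocol. Dose–response curves were plotted against log10 drug concentration for each cell line within its subpanel, and mean graph midpoint values were calculated.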

[3] = system: MDA-MB-468; assay: Growth inhibition of human MDA-MB-468 cells; procedure, shortened: as §1
[4] = system: CCRF-CEM; assay: Growth inhibition of human CCRF-CEM cells; procedure, shortened: as §1
[5] = system: NCI-H226; assay: Growth inhibition of human NCI-H226 cells; procedure, shortened: as §1
[6] = system: SF-295; assay: Growth inhibition of human SF295 cells
Procedure, shortened: (§2)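 Assayed in the NCI 60 human cancer cell line panel under the Developmental Therapeutics Program protocol. For each line, dose–response curves were plotted against log10 drug concentration. In the one-dose screen at 10^-5 M, growth was given as percent of untreated control cells, and mean graph midpoint values were averaged.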

[7] = system: M14; assay: Growth inhibition of human M14 cells; procedure, shortened: as §1
[8] = system: SW-620; assay: Growth inhibition of human SW620 cells; procedure, shortened: as §2
[9] = system: HCT-15; assay: Growth inhibition of human HCT15 cells; procedure, shortened: as §1
[10] = system: RXF 393; assay: Growth inhibition of human RXF393 cells; procedure, shortened: as §2
[11] = system: HCT-116; assay: Growth inhibition of human HCT116 cells; procedure, shortened: as §1
[12] = system: HOP-92; assay: Growth inhibition of human HOP92 cells; procedure, shortened: as §1
[13] = system: SR; assay: Growth inhibition of human SR cells; procedure, shortened: as §2
[14] = system: HOP-62; assay: Growth inhibition of human HOP62 cells; procedure, shortened: as §1
[15] = system: HT-29; assay: Growth inhibition of human HT-29 cells; procedure, shortened: as §1
[16] = system: U-251; assay: Growth inhibition of human U251 cells; procedure, shortened: as §2
[17] = system: PC-3; assay: Growth inhibition of human PC3 cells; procedure, shortened: as §2
[18] = system: NCI-H460; assay: Growth inhibition of human NCI-H460 cells; procedure, shortened: as §1
[19] = system: SK-OV-3; assay: Growth inhibition of human SKOV3 cells; procedure, shortened: as §2
[20] = system: HCC 2998; assay: Growth inhibition of human HCC2998 cells; procedure, shortened: as §1
[21] = system: NCI-H522; assay: Growth inhibition of human NCI-H522 cells; procedure, shortened: as §1
[22] = system: LOX IMVI; assay: Growth inhibition of human LOXIMVI cells; procedure, shortened: as §1
[23] = system: SF-539; assay: Growth inhibition of human SF539 cells; procedure, shortened: as §2
[24] = system: T47D; assay: Growth inhibition of human T47D cells; procedure, shortened: as §2
[25] = system: EKVX; assay: Growth inhibition of human EKVX cells; procedure, shortened: as §1
[26] = system: MDA-MB-231; assay: Growth inhibition of human MDA-MB-231 cells; procedure, shortened: as §1
[27] = system: OVCAR-4; assay: Growth inhibition of human OVCAR4 cells; procedure, shortened: as §1
[28] = Growth inhibition of human […] cells; procedure, shortened: as §2
[29] = system: OVCAR-5; assay: Growth inhibition of human OVCAR5 cells; procedure, shortened: as §1
[30] = system: HL-60(TB); assay: Growth inhibition of human HL-60(TB) cells
Procedure, shortened: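 NCI 60-cell-line panel run under the Developmental Therapeutics Program protocol. Dose-response curves are plotted against log10 drug concentration for each cell line within its subpanel, and GI50 is read from these curves.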

[31] = system: Malme-3M; assay: Growth inhibition of human MALME-3M cells; procedure, shortened: as §1
[32] = system: UACC-62; assay: Growth inhibition of human UACC62 cells; procedure, shortened: as §2
[33] = system: UO-31; assay: Growth inhibition of human UO31 cells; procedure, shortened: as §2
[34] = system: NCI-H23; assay: Growth inhibition of human NCI-H23 cells; procedure, shortened: as §1
[35] = system: DU-145; assay: Growth inhibition of human DU145 cells; procedure, shortened: as §1
[36] = system: SK-MEL-5; assay: Growth inhibition of human SK-MEL-5 cells; procedure, shortened: as §2
[37] = system: UACC-257; assay: Growth inhibition of human UACC257 cells; procedure, shortened: as §2
[38] = read-out: LC50 (the source's name)

In the case of `Cc1ccc(-c2nc3ccc4c(c3[nH]2)C(=O)c2ccccc2C4=O)cc1`, the growth at 10 µM [1] is reported as 94.1%.
`CCc1nc2ccc3c(c2[nH]1)C(=O)c1ccccc1C3=O` showed a GI50 [2] of 28.5 µM, a TGI [2] of over 100 µM and a CC50 [2, 38] of over 100 µM. It also gave a GI50 [3] of 8.29 µM, a TGI [3] of over 100 µM and a CC50 [3, 38] of over 100 µM. The GI50 [4] was 16.5 µM, the TGI [4] was over 100 µM and the CC50 [4, 38] was over 100 µM. The GI50 [5] was 2.46 µM, the TGI [5] was over 100 µM and the CC50 [5, 38] was over 100 µM. The GI50 [6] was 4.15 µM, the TGI [6] was over 100 µM and the CC50 [6, 38] was over 100 µM. For the same compound, the GI50 [7] was 7.42 µM, the TGI [7] was over 100 µM and the CC50 [7, 38] was over 100 µM. The GI50 [8] was 19.8 µM, the TGI [8] was over 100 µM and the CC50 [8, 38] was over 100 µM. It also gave a GI50 [9] of 3.39 µM, a TGI [9] of over 100 µM and a CC50 [9, 38] of over 100 µM. For the same compound, the GI50 [10] was 6.95 µM, the TGI [10] was over 100 µM and the CC50 [10, 38] was over 100 µM. It also gave a GI50 [11] of 5.9 µM, a TGI [11] of over 100 µM and a CC50 [11, 38] of over 100 µM. It also gave a GI50 [12] of 9.84 µM, a TGI [12] of 7.58 µM and a CC50 [12, 38] of over 100 µM. For the same compound, the GI50 [13] was 6.71 µM, the TGI [13] was over 100 µM and the CC50 [13, 38] was over 100 µM. It also gave a GI50 [14] of 32.2 µM, a TGI [14] of over 100 µM and a CC50 [14, 38] of over 100 µM. The GI50 [15] was 16.1 µM, the TGI [15] was over 100 µM and the CC50 [15, 38] was over 100 µM. For the same compound, the GI50 [16] was 16.3 µM, the TGI [16] was over 100 µM and the CC50 [16, 38] was over 100 µM. For the same compound, the GI50 [17] was 28.2 µM, the TGI [17] was over 100 µM and the CC50 [17, 38] was over 100 µM. It also gave a GI50 [18] of 5.27 µM, a TGI [18] of over 100 µM and a CC50 [18, 38] of over 100 µM. For the same compound, the GI50 [19] was 2.59 µM, the TGI [19] was over 100 µM and the CC50 [19, 38] was over 100 µM. The GI50 [20] was 18.8 µM, the TGI [20] was over 100 µM and the CC50 [20, 38] was over 100 µM. It also gave a GI50 [21] of 28.3 µM, a TGI [21] of over 100 µM and a CC50 [21, 38] of over 100 µM. The GI50 [22] was 4.56 µM, the TGI [22] was over 100 µM and the CC50 [22, 38] was over 100 µM. It also gave a GI50 [23] of 11.7 µM, a TGI [23] of over 100 µM and a CC50 [23, 38] of over 100 µM. The GI50 [24] was 3.3 µM, the TGI [24] was over 100 µM and the GI50 [25] was 4.6 µM. For the same compound, the TGI [25] was over 100 µM, the CC50 [25, 38] was over 100 µM and the GI50 [26] was 8.86 µM. It also gave a TGI [26] of over 100 µM, a GI50 [27] of 25.7 µM and a TGI [27] of over 100 µM. It also gave a CC50 [27, 38] of over 100 µM, a GI50 [28] of 4.16 µM and a TGI [28] of over 100 µM. For the same compound, the CC50 [28, 38] was over 100 µM, the GI50 [29] was 77.4 µM and the TGI [29] was over 100 µM. For the same compound, the CC50 [29, 38] was over 100 µM, the GI50 [30] was 2.72 µM and the TGI [30] was 64.1 µM. It also gave a CC50 [30, 38] of over 100 µM, a GI50 [31] of 8.55 µM and a TGI [31] of over 100 µM. It also gave a CC50 [31, 38] of over 100 µM, a GI50 [32] of 8.09 µM and a TGI [32] of over 100 µM. The CC50 [32, 38] was over 100 µM, the GI50 [33] was 1.33 µM and the TGI [33] was over 100 µM. It also gave a CC50 [33, 38] of over 100 µM, a GI50 [34] of 12.1 µM and a TGI [34] of over 100 µM. For the same compound, the CC50 [34, 38] was over 100 µM, the GI50 [35] was 9.43 µM and the TGI [35] was over 100 µM. The CC50 [35, 38] was over 100 µM, the GI50 [36] was 12.7 µM and the TGI [36] was 59.1 µM. The CC50 [36, 38] was over 100 µM, the GI50 [37] was 47.2 µM and the TGI [37] was over 100 µM. For the same compound, the CC50 [37, 38] was over 100 µM.

Source: ChEMBL document CHEMBL1152649, “Synthesis, cytotoxicity and human telomerase inhibition activities of a series of 1,2-heteroannelated anthraquinones and anthra[1,2-d]imidazole-6,11-dione homologues” (2009)
